Assay results reported in ChEMBL document CHEMBL3091306, “Synthesis, docking and pharmacological evaluation of novel homo- and hetero-bis 3-piperazinylpropylindole derivatives at SERT and 5-HT1A receptor” (Bioorg Med Chem, 2013).

Legend:
[1] = target: Sodium-dependent serotonin transporter (Rattus norvegicus, UniProt P31652); assay: Displacement of [3H]paroxetine from SERT in rat cortical membranes after 6 mins by liquid scintillation counting; format: cell membranes
Procedure, shortened: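 Rat cortical membranes (0.35 mg original wet weight) incubated with 0.2 nM [3H]paroxetine and test compound at 10^-11–10^-4 M in 50 mM Tris–HCl pH 7.7 with 150 mM NaCl, 5 mM KCl, 1.0 ml, 6 min at 25 °C; stopped by rapid filtration through polyethyleneimine-soaked GF/B filters, ice-cold buffer washes.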

[2] = target: T1, 5-hydroxytryptamine receptor 1A (Homo sapiens, UniProt P08908); assay: Displacement of [3H]8-OH-DPAT from human 5-HT1A receptor expressed in HEK293 cells; format: cell-based
T1 sequence (P08908 whole entry): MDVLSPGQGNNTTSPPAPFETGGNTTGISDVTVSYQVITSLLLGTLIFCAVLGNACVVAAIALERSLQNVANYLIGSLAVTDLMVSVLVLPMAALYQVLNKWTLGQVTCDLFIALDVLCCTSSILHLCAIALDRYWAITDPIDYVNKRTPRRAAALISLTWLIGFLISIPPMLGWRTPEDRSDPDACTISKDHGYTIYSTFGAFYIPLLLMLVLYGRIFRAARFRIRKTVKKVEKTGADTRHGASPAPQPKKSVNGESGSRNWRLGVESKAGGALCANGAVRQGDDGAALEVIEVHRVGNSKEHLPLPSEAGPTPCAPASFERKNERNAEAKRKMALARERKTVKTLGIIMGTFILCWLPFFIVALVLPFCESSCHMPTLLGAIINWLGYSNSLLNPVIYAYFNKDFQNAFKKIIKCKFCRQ

Chain of Sodium-dependent serotonin transporter (P31652 whole entry): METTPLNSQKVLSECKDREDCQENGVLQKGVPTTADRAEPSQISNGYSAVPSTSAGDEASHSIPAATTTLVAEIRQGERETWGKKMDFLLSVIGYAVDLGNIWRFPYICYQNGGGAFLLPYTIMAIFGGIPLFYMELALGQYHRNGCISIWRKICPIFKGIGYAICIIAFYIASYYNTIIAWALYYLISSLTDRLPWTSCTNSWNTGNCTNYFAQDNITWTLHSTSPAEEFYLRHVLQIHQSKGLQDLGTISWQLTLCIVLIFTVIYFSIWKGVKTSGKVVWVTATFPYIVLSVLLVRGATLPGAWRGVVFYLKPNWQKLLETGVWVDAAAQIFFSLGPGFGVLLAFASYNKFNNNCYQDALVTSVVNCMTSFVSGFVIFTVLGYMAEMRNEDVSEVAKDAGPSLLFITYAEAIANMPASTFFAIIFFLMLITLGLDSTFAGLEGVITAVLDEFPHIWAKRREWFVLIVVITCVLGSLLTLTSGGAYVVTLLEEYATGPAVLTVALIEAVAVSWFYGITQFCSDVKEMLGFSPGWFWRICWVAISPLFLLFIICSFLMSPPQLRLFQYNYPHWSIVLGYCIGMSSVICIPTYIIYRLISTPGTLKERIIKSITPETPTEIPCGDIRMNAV

## Fc1ccc2[nH]cc(CCCN3CCN(CCCc4c[nH]c5ccc(Br)cc45)CC3)c2c1
[1]
  IC50: 0.061 µM
[2]
  IC50: 4.9 µM

## Fc1ccc2[nH]cc(CCCN3CCN(CCCc4c[nH]c5ccc(F)cc45)CC3)c2c1
[1]
  IC50: 0.013 µM
[2]
  IC50: 5.7 µM

## Fc1ccc2[nH]cc(CCCN3CCN(CCCc4c[nH]c5ccccc45)CC3)c2c1
[1]
  IC50: 0.026 µM
[2]
  IC50: 0.016 µM

## COc1ccc2[nH]cc(CCCN3CCN(CCCc4c[nH]c5ccc(F)cc45)CC3)c2c1
[1]
  IC50: 0.014 µM
[2]
  IC50: 7.2 µM

## COc1ccc2[nH]cc(CCCN3CCN(CCCc4c[nH]c5ccc(OC)cc45)CC3)c2c1
[1]
  IC50: 0.098 µM
[2]
  IC50: 0.599 µM

## c1ccc2c(CCCN3CCN(CCCc4c[nH]c5ccccc45)CC3)c[nH]c2c1
[1]
  IC50: 0.037 µM
[2]
  IC50: 2.7 µM

## Brc1ccc2[nH]cc(CCCN3CCN(CCCc4c[nH]c5ccc(Br)cc45)CC3)c2c1
[1]
  IC50: 0.087 µM
[2]
  IC50: 1.2 µM

## Brc1ccc2[nH]cc(CCCN3CCN(CCCc4c[nH]c5ccccc45)CC3)c2c1
[1]
  IC50: 0.137 µM
[2]
  IC50: 0.015 µM

## COc1ccc2[nH]cc(CCCN3CCN(CCCc4c[nH]c5ccc(Br)cc45)CC3)c2c1
[1]
  IC50: 0.039 µM
[2]
  IC50: 0.128 µM

## COc1ccc2[nH]cc(CCCN3CCN(CCCc4c[nH]c5ccccc45)CC3)c2c1
[1]
  IC50: 0.043 µM
[2]
  IC50: 4.5 µM
